Test results reported in ChEMBL document CHEMBL4765431, “Novel phthalide derivatives: Synthesis and anti-inflammatory activity in vitro and in vivo” (Eur J Med Chem, 2020).
Activity calls are given as the source filed them. No cut-off for these calls is given here.

Assays:
RAW264.7 [1] = test: Antiinflammatory activity in mouse RAW264.7 cells assessed as inhibition of LPS-induced nitric oxide production preincubated for 1 hr followed by LPS stimulation and measured after 24 hrs by Griess reagent-based assay; type: functional, cell-based
RAW264.7 [2] = test: Inhibition of LPS-induced ROS generation in mouse RAW264.7 cells at 0.5 to 2 uM preincubated for 1 hr followed by LPS stimulation and measured after 6 hrs by DCFH-DA staining based flow cytometry analysis; type: functional, cell-based; details: dose 0.5-2 µM, time 7.0 hrs
Outline: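 RAW264.7 cells (1.5 × 10^6/well, grown 24 h) pretreated 1 h with 0.5, 1, 2 µM, then LPS 0.5 µg/mL for 6 h. Loaded with DCFH-DA 30 min at 37 °C, washed three times with cold serum-free medium or PBS. Intracellular ROS read by flow cytometry.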

RAW264.7 [3] = test: Activation of Nrf2/HO-1 signalling pathway in mouse RAW264.7 cells assessed as increase in nuclear Nrf2 protein expression at 0.5 to 2 uM preincubated for 1 hr followed by LPS stimulation and measured after 24 hrs by Western blotting analysis; type: cell-based; details: filed as activator, dose 0.5-2 µM, time 25.0 hrs
Outline: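 RAW264.7 cells (2 × 10^6/well, grown 24 h) pretreated 1 h with 0.5, 1, 2 µM, then LPS 0.5 µg/mL for 24 h. Lysed in RIPA with PMSF and phosphatase inhibitors, SDS-PAGE, PVDF transfer. Primary antibodies (anti-Nrf2 or anti-HO-1) 16 h at 4 °C, HRP secondary 1:5000 1 h at room temperature, ECL detection. β-actin used for normalization.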

RAW264.7 [4] = test: Activation of Nrf2/HO-1 signalling pathway in mouse RAW264.7 cells assessed as increase in Nrf2 nuclear translocation at 0.5 to 2 uM preincubated for 1 hr followed by LPS stimulation and measured after 6 hrs by DAPI staining based fluorescence microscopic analysis; type: cell-based; details: filed as activator, dose 0.5-2 µM, time 7.0 hrs
Outline: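 Cells grown on glass coverslips, treated 1 h, then LPS 0.5 µg/mL for 6 h. Fixed in 4% paraformaldehyde 20 min at room temperature, blocked 1 h in TBS with 0.1% Triton X-100 and 5% BSA. Stained with anti-Nrf2 and FITC anti-rabbit IgG, nuclei with DAPI. Imaged by inverted fluorescence microscope.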

Rattus norvegicus = test: Antiarthritic activity in Sprague-Dawley rat model of arthritis assessed as reduction in CFA-induced synovial hyperplasia at 20 mg/kg, ig administered daily for 28 days starting from 14 days post-immunization and measured every 3 days by H and E staining based histopathological analysis; type: functional, organism-based; details: time 28.0 day
Outline: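 AA rats (male SD, CFA intradermal into right hind paw) dosed intragastrically once daily at 20 or 40 mg/kg from day 14 to day 28. Killed after 29 days. Ankle joints fixed in 4% neutral buffered paraformaldehyde, decalcified in 10% EDTA, sectioned and H&E stained. Scored for synovial hyperplasia, inflammatory cell infiltration and cartilage destruction.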

IC50 (RAW264.7 [1]): 760 nM
SMILES: COc1cc(OC)c2c(c1)C(C(O)c1ccc(OCc3ccc(F)cc3)cc1)OC2=O (stereo not given)
inhibition (RAW264.7 [2]): inactive
Activity (RAW264.7 [3]): Active
Activity (RAW264.7 [4]): Active
Activity (Rattus norvegicus): Active
